Screens as filed in PubChem.
ASAP1 GAP inh: ASAP1 ArfGAP inhibition; Q9ULH1; ASAP1-stimulated ARF1 GTP hydrolysis, GDP FP detection; inhibition, % at 16.5 µM; 360,000 compounds, 0.19% hits; AID 624377; in the data active = inhibition above about 25%;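 also: 0% = vehicle with enzyme and substrate and 100% = no enzyme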
LEDGF integ inh: blocks HIV-1 LEDGF/p75-dependent DNA integration. TR-FRET IN-LEDGF/p75 DNA integration, Eu/Cy5. inhibition, % at 3.7 µM. 370,000 compounds, 0.64% hits;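 active = inhibition above the screen-wide mean plus 3 SD, cut at about 13% in these data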;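 also: signal is the Cy5 over europium emission ratio at 671 and 618 nm; 0% = plate median of compound wells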
MBD2 DNA inh: blocks human MBD2 binding to methylated DNA | Q9UBB5 | TR-FRET, MBD2 binding to methylated oligonucleotide | inhibition, % at 4.4 µM | 370,000 compounds, 0.31% hits | AID 686964; in the data active = inhibition above about 13%
Target sequence (Q9UBB5 whole entry, looked up): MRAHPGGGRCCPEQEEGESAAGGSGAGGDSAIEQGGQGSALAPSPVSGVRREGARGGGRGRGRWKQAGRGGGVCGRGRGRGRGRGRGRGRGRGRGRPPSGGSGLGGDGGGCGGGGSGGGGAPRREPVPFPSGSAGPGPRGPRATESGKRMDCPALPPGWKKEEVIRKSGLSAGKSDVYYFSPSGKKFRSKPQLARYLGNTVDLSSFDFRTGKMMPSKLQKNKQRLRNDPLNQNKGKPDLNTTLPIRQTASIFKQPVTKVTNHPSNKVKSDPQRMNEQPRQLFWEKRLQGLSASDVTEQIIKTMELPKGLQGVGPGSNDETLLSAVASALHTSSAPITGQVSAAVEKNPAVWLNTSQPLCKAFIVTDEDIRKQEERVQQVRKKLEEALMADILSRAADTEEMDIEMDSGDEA
TCR CD3 inh: inhibitors of human TCR-CD3 interaction; TAMRA-labeled TCR probe fluorescence, biochemical; inhibition, % at 9.4 µM; 360,000 compounds, 0.37% hits; AID 651800; in the data active = inhibition above about 19%;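 also: recombinant mutant TCR 2C K166C tagged with TAMRA read by polarization; 0% = receptor in buffer alone and 100% = receptor with positive control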
UHRF1 binding: blocks human UHRF1 binding to methylated DNA; Q96T88; UHRF1 binding to methylated oligo, TR-FRET; inhibition, % at 4.4 µM; 370,000 compounds, 0.75% hits; AID 687016; in the data active = inhibition above about 21%;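 also: UHRF1 SRA domain binding a hemimethylated CpG hairpin DNA probe; 0% = median of test compound wells and 100% = reference inhibitor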
ARFGAP1 inhibitor: inhibits rat ARF GTPase activating protein 1 | Q62848 | Arfgap1-stimulated ARF1 GTP hydrolysis, GDP FP detection | inhibition, % at 16.5 µM | 360,000 compounds, 0.26% hits | AID 651572;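 active = inhibition above a per-plate limit, mean inhibition of low control wells plus 3 SD, cut at about 25% in these data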;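 also: 0% = DMSO wells with enzyme and 100% = wells lacking Arfgap1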
Target sequence (Q62848 1-136 limits assumed): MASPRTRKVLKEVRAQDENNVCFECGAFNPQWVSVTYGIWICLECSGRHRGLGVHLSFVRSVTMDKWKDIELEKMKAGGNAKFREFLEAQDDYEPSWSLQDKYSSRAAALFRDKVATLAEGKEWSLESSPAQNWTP
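System: truncated rat Arfgap1 GAP domain / Medium: HEPES-based buffer, pH 7.5 / Also added: N-terminally truncated human ARF1-GTP substrate / Incubation: enzyme reaction 120 min at 25 °C after 20 min preincubation / Measured by: FP of antibody-bound GDP Alexa 633 tracer, ex 620/em 688 nm / Replicates: singlicate, each compound tested once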
IN multimer act: activates HIV-1 integrase multimerization in LEDGF counter-screen | TR-FRET HIV-1 integrase multimerization, biochemical | shares compounds with LEDGF integ inh | activation, % at 7.7 µM | 2,000 compounds, 17% hits | AID 1053131; in the data active = activation above about 8.9%
TR-FRET interf: optically interferes with TR-FRET readout in LEDGF counter-screen | inhibition, % at 7.7 µM | shares compounds with LEDGF integ inh | TR-FRET optical interference counterscreen, HIV-1 IN multimerization | 2,000 tested, under 10 active;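 active = inhibition above the mean over all tested compounds plus 3 SD, which no compound reached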;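 also: 0% = integrase with antibodies and DMSO and 100% = antibodies without integrase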
LEDGF integ conf: LEDGF/p75-dependent HIV-1 integration inhibition, confirmation; shares compounds with LEDGF integ inh; AID 1053136; inhibition, % at 3.7 µM; 2,000 compounds, 36% hits; TR-FRET LEDGF/p75-dependent HIV-1 integration, biochemical; in the data active = inhibition above about 14%
The depositor's hits bear a star; nt = no result given. This is a sample that favours compounds with a hit; in the whole collection about 2% have one here.

SMILES | ASAP1 GAP inh | LEDGF integ inh | MBD2 DNA inh | TCR CD3 inh | UHRF1 binding | ARFGAP1 inhibitor | IN multimer act | TR-FRET interf | LEDGF integ conf
O=C1C=C(N2CCOCC2)c2ccccc2C1=O | 4.7 | 22.3* | -11.8 | 1.0 | 2.2 | 1.2 | 3.1 | -11.0 | 72.3*
CS(=O)(=O)N(CC(=O)N1CCN(c2cccc(Cl)c2)CC1)c1cccc(F)c1 | -13.5 | 23.6* | -0.4 | 4.1 | -2.2 | -6.6 | 0.3 | -1.3 | -6.2
CN(c1ccc(C(=O)COC(=O)C2CC2)cc1)S(C)(=O)=O | 5.4 | 30.6* | 1.7 | 5.5 | 2.1 | -5.0 | 0.0 | 0.0 | 1.0
COc1ccc(-c2c(Cc3ccccc3)nc(NC(=O)c3ccccc3F)n2C)cc1 | nt | 19.6* | 4.7 | nt | -1.4 | nt | 1.9 | -9.8 | 16.6*
COc1ccc(Cl)c2sc(NC(=O)C3=COCCO3)nc12 | -4.4 | 0.6 | -1.2 | 3.2 | 3.9 | 9.2 | nt | nt | nt
C/C=C(\C)CN1CCCC(CO)(Cc2ccccc2)C1 (stereo not given) | 5.0 | 14.3* | -4.7 | -3.9 | 0.5 | -10.9 | 0.6 | -3.0 | 1.3
NC[C@H](O)c1ccc(O)c(O)c1 | -3.2 | 14.9* | 4.1 | 1.9 | 5.2 | 5.9 | 1.5 | -7.3 | -10.2
Cc1cccc(NC(=S)Nc2ccc(N3CCOCC3)cc2)c1C | 6.2 | 20.9* | -1.3 | 2.3 | 0.3 | 1.3 | -1.9 | 9.5 | 5.7
O=C(NCC[C@H]1CC[C@@H](NC(=O)C2CCC2)[C@@H](CO)O1)c1cc(Cl)cc(Cl)c1 | -11.5 | 2.2 | 0.2 | 1.9 | -0.8 | -3.9 | nt | nt | nt
CCOC(=O)N1CCN(C(=O)CCc2ccccc2)CC1 | 1.9 | 56.1* | -6.5 | 3.1 | 3.1 | -4.3 | 5.9 | -28.7 | -0.4
O=C(NCc1ccccc1F)C1C2C=CC3(CN(Cc4ccccc4)C(=O)C13)O2 (stereo not given) | nt | -3.2 | -2.3 | nt | -0.4 | nt | nt | nt | nt
C(=N\Nc1nncn1/N=C/c1ccco1)/c1ccco1 | 6.0 | 37.1* | -8.1 | 2.2 | -4.0 | 5.0 | 1.0 | -5.2 | 1.8
CC(C)NCC(O)c1ccc(O)c(O)c1 (stereo not given) | 2.3 | -8.8 | -4.0 | -7.0 | -2.2 | -1.8 | nt | nt | nt
C#CCOCCOCCOCCNc1nc(N2CCN(C(=O)[C@H](CCCCN)n3cc(CN)nn3)CC2)nc(N2CCN(C(=O)[C@H](CCCCN)n3cc([C@@H](N)[C@H](C)CC)nn3)CC2)n1 | -14.3 | -0.1 | -2.9 | 3.0 | 11.7 | 14.9 | nt | nt | nt
O=C(NCCN1CCCC1)C1CC(=O)N(C2CCCCC2)C1 (stereo not given) | -12.5 | 26.4* | -7.6 | 6.2 | 0.0 | 0.5 | -0.5 | 2.7 | -4.5
COC(=O)c1ccc2nc(-c3ccc(F)cc3)c(Cc3ccccc3C(F)(F)F)n2c1 | -9.9 | 3.6 | -1.9 | 0.7 | 5.0 | 2.3 | nt | nt | nt
O=c1nc2s/c(=C\c3ccco3)c(=O)n2nc1Cc1ccc(F)cc1 | -4.9 | -3.0 | 3.9 | -0.8 | -0.3 | -2.5 | nt | nt | nt
CCN1CCN(c2nnc(-c3ccc(C)cc3)c3ccccc23)CC1 | 0.1 | 2.0 | -3.1 | -4.2 | 2.6 | 4.6 | nt | nt | nt
COc1ccc(S(=O)(=O)N2CCCCC2c2cc(C(=O)Nc3ccc(OC)cc3C)no2)cc1 (stereo not given) | -0.5 | 3.5 | -3.3 | -4.1 | 1.1 | -0.1 | nt | nt | nt
CCC/C(C(=O)NCCO)=C1/c2ccccc2C(=O)N1c1ccccc1 | -13.0 | 17.5* | 3.7 | -0.6 | 4.3 | 2.3 | -3.2 | 11.1 | 2.6
O=C(CSC1=NS(=O)(=O)c2ccccc2N1)Nc1cccc(F)c1 | -4.0 | 2.8 | -0.6 | -2.4 | 3.8 | 13.9 | nt | nt | nt
CCOC(=O)[C@@]12CCC3=C1N(CCC3)C(=O)[C@H](CC(=O)N1CCN(C(=O)C3CC3)CC1)C2 | nt | -4.8 | 5.9 | nt | 3.1 | nt | nt | nt | nt
COc1cc(/C=N\Nc2nncn2N)ccc1OC(C)=O | 1.4 | 58.4* | 2.0 | -3.8 | 8.1 | 7.7 | -0.3 | 1.1 | 2.2
Cc1ccc(S(=O)(=O)Nc2ccccc2C(=O)Nc2nc(-c3ccc(F)cc3)cs2)cc1 | 11.4 | 0.1 | -3.8 | 6.0 | -1.4 | 15.7 | nt | nt | nt
O=C(/C(=N/N=C/c1ccc(O)c(O)c1O)c1ccccc1)c1ccccc1 | 9.4 | 14.0* | -0.1 | 12.9 | -3.0 | 11.8 | 2.5 | -12.6 | 28.2*
SMILES | ASAP1 GAP inh | LEDGF integ inh | MBD2 DNA inh | TCR CD3 inh | UHRF1 binding | ARFGAP1 inhibitor | IN multimer act | TR-FRET interf | LEDGF integ conf
COc1cc(N)c2ncccc2c1OC | -3.4 | 27.4* | -8.7 | -2.4 | 0.0 | -6.9 | 3.3 | -16.8 | -2.9
CN(C)S(=O)(=O)c1cccc(NC(=O)COc2ccccc2C(=O)NCc2ccccc2)c1 | 3.4 | 4.2 | -0.4 | 4.5 | -3.8 | -7.4 | nt | nt | nt
CCc1cccc(CC)c1NC(=O)COC(=O)c1cccc(S(=O)(=O)N2CCc3ccccc3C2)c1 | -6.7 | -1.6 | 2.1 | 1.2 | -2.3 | -0.2 | nt | nt | nt
Cc1c(F)cccc1NC(=O)CCCCCC1NC(=O)NC1C (stereo not given) | 5.4 | 77.6* | 5.3 | 5.2 | -1.9 | 13.5 | -1.0 | 5.0 | 88.9*
CC(=O)NC(=S)Nc1ccc(S(=O)(=O)Nc2ncccn2)cc1 | 13.1 | 1.9 | 3.9 | 1.6 | -0.3 | -4.8 | nt | nt | nt
COc1ccc(C2=NS(=O)(=O)N(C)C(C(=O)NCc3cccs3)=C2)cc1OC | 9.6 | 2.1 | -4.3 | -8.1 | 0.3 | -5.3 | nt | nt | nt
CCCC(=O)N1CCCC(c2cc(C(=O)Nc3ccccc3)no2)C1 (stereo not given) | -6.2 | -0.4 | -3.5 | 1.3 | -1.6 | -1.5 | nt | nt | nt
COc1cc(-c2cc(NC=O)c3ncc(-c4ccc(C(C)=O)cc4)n3c2)cc(OC)c1OC | 12.6 | -0.8 | -5.2 | 4.8 | -3.8 | 12.4 | nt | nt | nt
C=CCn1c(SCC(=O)O)nc2sc(CC)cc2c1=O | -10.1 | 3.4 | -5.2 | 1.9 | 0.2 | -12.4 | nt | nt | nt
